Values after ≈ are worked out from the molar mass of the structure shown.
Tests used:
[1] = system: L1210; test: In vitro cytotoxicity against L1210 murine lymphocytic leukemia cell lines; assay type: functional, cell-based; settings: Mus musculus
Outline: (§1)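 MTT assay on suspension lines dispersed to single cells (L1210 RPMI/10% DHS; ADJ/PC6 DMEM/20% DHS plus hydrocortisone, insulin; H69 RPMI/10% FCS; Walker 256 DMEM/10% DHS), 1×10^3–8×10^3 cells/well. Continuous exposure 72–144 h, 37 °C; MTT 4–5 h, plates spun, formazan in DMSO, A540 vs untreated control. 3–6 replicate wells, each assay at least twice.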

[2] = system: NCI-H69; test: In vitro cytotoxicity against human small cell lung cancer H69 cell lines; assay type: functional, cell-based; outline: as §1
[3] = Half-life was determined in water at 7.5 pH at 37 degree C; assay type: ADME; settings: pH 7.5
Outline: (§2)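 Compound added from 50 mM DMSO stock to 10 mL of medium in polypropylene tubes, final 100 μM; tubes held in water baths at 37 °C or ambient (20–24 °C). Remaining parent measured by HPLC on C8 column, UV 225 nm; t1/2 from semilog plot of peak area versus time. Run on at least two occasions, variation 2–22%.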

[4] = system: ADJ/PC6 plasmacytoma (Mus musculus); test: In vitro cytotoxicity against PC6 murine plasmacytoma cell lines
[5] = In vitro cytotoxicity against GCT / cisR cell lines; assay type: functional, cell-based; settings: Homo sapiens
Outline: (§3)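 MTT assay on GCT-27 and GCT-27/CisR (DMEM, 10% FCS, glutamine, hydrocortisone, insulin), trypsinized to single cells, 1×10^3–8×10^3 cells/well. Continuous drug exposure, 72–144 h at 37 °C, 8% CO2; MTT 4–5 h, formazan in DMSO, A540 (ref 690) as fraction of untreated control. 3–6 replicate wells per concentration, each assay at least twice.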

[6] = In vitro cytotoxicity against GCT cell lines; assay type: functional, cell-based; settings: Homo sapiens; outline: as §3
[7] = Aqueous solubility was determined; assay type: physicochemical
[8] = In vitro cytotoxicity against walker rat carcinoma 256 cell lines; assay type: functional; outline: as §1
[9] = Half-life was determined in water at 2.0 pH at 37 degree C; assay type: ADME; settings: pH 2; outline: as §2
[10] = Half-life was determined in 5%dextrose at 4.0 pH at room temperature; assay type: ADME; settings: 5% dextrose solution, pH 4; outline: as §2
[11] = Half-life was determined in 0.9%sodium chloride at 5.2 pH at room temperature; assay type: ADME; settings: 0.9% sodium chloride solution, pH 5.2; outline: as §2
[12] = Half-life was determined in water at 7.5 pH at room temperature; assay type: ADME; settings: pH 7.5; outline: as §2
[13] = Half-life was determined in water at 5.0 pH at room temperature; assay type: ADME; settings: pH 5; outline: as §2
[14] = Half-life was determined in water at 5.0 pH at 37 degree C; assay type: ADME; settings: pH 5; outline: as §2

SMILES | IC50 [1] [µM] | IC50 [2] [µM] | half-life [3] [h] | IC50 [4] [µM] | IC50 [5] [µM] | IC50 [6] [µM] | solubility [7] [µg/mL] | IC50 [8] [µM] | half-life [9] [h] | half-life [10] [h] | half-life [11] [h] | half-life [12] [h] | half-life [13] [h] | half-life [14] [h]
C#CCN(CO)c1nc(N(CO)CC#C)nc(N(CO)CC#C)n1 | 47.8 | 13.1 | 7.5 | 35.2 | 47.3 | 53.9 | 30 (≈ 90.8 µM) | 14.1 | 0.667 |  |  |  |  | 
CNc1nc(NCC(F)(F)F)nc(N(CO)CC(F)(F)F)n1 | 112 | 32.2 |  | 71.4 |  |  |  | 27.5 |  |  |  |  |  | 
OCN(CC(F)(F)F)c1nc(N(CO)CC(F)(F)F)nc(N(CO)CC(F)(F)F)n1 | 55.1 | 12.8 | 11.5 | 29.5 |  |  | 30 (≈ 64.9 µM) | 12.2 | 1 | 50 | 95 | 85 |  | 
N#CCN(CO)c1nc(N(CO)CC#N)nc(N(CO)CC#N)n1 | 32.4 | 11.8 | 4.58 | 19.4 |  |  | 1000 (≈ 3000 µM) | 7.5 | 5.83 | 180 | 135 | 75.2 | 102 | 16
CN(CO)c1nc(N(C)CO)nc(N(C)CO)n1 [TRIMELAMOL] | 33.4 | 8.5 | 2 | 12.9 | 30.9 | 24.3 | 4500 (≈ 17400 µM) | 9.4 |  | 5.83 | 4.58 |  | 13.7 | 3.33
OCOCN(CC(F)(F)F)c1nc(N(CO)CC(F)(F)F)nc(N(CO)CC(F)(F)F)n1 |  | 13.4 |  | 29.8 | 23.7 | 25.8 |  |  |  |  |  |  |  | 
OCN(CC(F)(F)F)c1nc(NCC(F)(F)F)nc(NCC(F)(F)F)n1 | 83.2 | 42.3 |  | 77.6 |  |  |  | 22.5 |  |  |  |  |  | 
